Measured values from PMC5288965 (Journal of Advanced Pharmaceutical Technology & Research, 2017).
Values after ≈ are worked out from the molar mass of the structure shown. “Also recorded” adds a separate entry of the source. Where two headings read alike, the source gives them in different places.

How the values were obtained:
[1] = target: rat intestinal α-glucosidase; assay: Inhibition of rat alpha-glucosidase activity; format: biochemical; conditions: for IC50 Rat α-glucosidase: 1 mM PNPG substrate, triplicate; for % inhibition of rat α-glucosidase: at 1.25 mg/ml
[2] = target: T1, porcine pancreatic α-amylase (Sus scrofa, UniProt P00690); assay: Inhibition of pancreatic alpha-amylase activity; format: biochemical
T1 sequence (P00690 16-511): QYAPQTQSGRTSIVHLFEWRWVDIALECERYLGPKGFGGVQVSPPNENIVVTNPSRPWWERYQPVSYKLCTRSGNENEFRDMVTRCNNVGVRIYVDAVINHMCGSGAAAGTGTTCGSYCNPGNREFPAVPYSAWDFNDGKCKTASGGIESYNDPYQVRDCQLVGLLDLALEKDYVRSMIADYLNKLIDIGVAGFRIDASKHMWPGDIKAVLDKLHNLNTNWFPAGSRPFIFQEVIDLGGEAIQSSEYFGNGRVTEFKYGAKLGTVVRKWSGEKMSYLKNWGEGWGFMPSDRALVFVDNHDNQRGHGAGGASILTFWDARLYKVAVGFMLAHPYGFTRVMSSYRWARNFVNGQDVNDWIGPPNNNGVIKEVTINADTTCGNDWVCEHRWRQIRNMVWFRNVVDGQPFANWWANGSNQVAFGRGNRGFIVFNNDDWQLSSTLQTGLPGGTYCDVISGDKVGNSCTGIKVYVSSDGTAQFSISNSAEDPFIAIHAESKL

yeast α-glucosidase = yeast α-glucosidase (Saccharomyces cerevisiae, UniProt P53341); assay: Inhibition of yeast alpha-glucosidase activity; format: biochemical
[3] = system: all tested cancer cell lines (BT474, Chago K-1, Hep-G2, Kato-III, SW 620); assay: MTT assay, all tested cancer cell lines together; format: cell-based, human
Summary of the method: (§1)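 Cells grown in RPMI 1640 with 5% fetal calf serum at 37°C, 5% CO2. Seeded 5,000 cells per well, 24 h, then test compound in DMSO added (vehicle DMSO, or water for the reference drug), 48 h at 37°C. MTT solution (5 mg/ml) added for 4 h, medium removed, formazan dissolved in DMSO plus 0.1 mol/l glycine, A540 read. Run in quadruplicate.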

[4] = system: Kato-III gastric carcinoma cells; assay: MTT assay, Kato-III; format: cell-based; conditions: Homo sapiens, 48 h, read-out: IC50 Kato-III
Summary of the method: as §1

α-glucosidase = conditions: cited from earlier work
[5] = system: CCD-986SK skin fibroblast cells; assay: MTT assay, normal skin fibroblast; format: cell-based, human
Summary of the method: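 Culture medium was Dulbecco's modified Eagle's medium, 37°C, 5% CO2. Cells were seeded at 5,000 per well for 24 h and exposed to test compound in DMSO for 48 h at 37°C. MTT (5 mg/ml solution) was added for 4 h, medium was removed, formazan was dissolved in DMSO with 0.1 mol/l glycine, and A540 was read. Run in quadruplicate.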

[6] = system: BT474 ductal carcinoma cells; assay: MTT assay, BT474; format: cell-based; conditions: Homo sapiens, BT-474, 48 h, read-out: IC50 BT474
Summary of the method: as §1

α-amylase = conditions: cited from earlier work
[7] = system: Chago K-1 bronchogenic carcinoma cells; assay: MTT assay, Chago K-1; format: cell-based; conditions: Homo sapiens, ChaGo-K-1, 48 h, read-out: IC50 Chago-K1
Summary of the method: as §1

[8] = system: SW 620 colon adenocarcinoma cells; assay: MTT assay, SW 620; format: cell-based; conditions: Homo sapiens, SW-620, 48 h, read-out: IC50 SW620
Summary of the method: as §1

[9] = system: Hep-G2 liver hepatoblastoma cells; assay: MTT assay, Hep-G2; format: cell-based; conditions: Homo sapiens, HepG2, 48 h, read-out: IC50 Hep-G2
Summary of the method: as §1

[10] = system: WI-38 VA-13 subline 2RA lung fibroblast cells; assay: MTT assay, normal lung fibroblast; format: cell-based, human
Summary of the method: as §1

[11] = read-out: % inhibition of pancreatic α-amylase

yeast α-glucosidase, sequence (P53341 whole entry): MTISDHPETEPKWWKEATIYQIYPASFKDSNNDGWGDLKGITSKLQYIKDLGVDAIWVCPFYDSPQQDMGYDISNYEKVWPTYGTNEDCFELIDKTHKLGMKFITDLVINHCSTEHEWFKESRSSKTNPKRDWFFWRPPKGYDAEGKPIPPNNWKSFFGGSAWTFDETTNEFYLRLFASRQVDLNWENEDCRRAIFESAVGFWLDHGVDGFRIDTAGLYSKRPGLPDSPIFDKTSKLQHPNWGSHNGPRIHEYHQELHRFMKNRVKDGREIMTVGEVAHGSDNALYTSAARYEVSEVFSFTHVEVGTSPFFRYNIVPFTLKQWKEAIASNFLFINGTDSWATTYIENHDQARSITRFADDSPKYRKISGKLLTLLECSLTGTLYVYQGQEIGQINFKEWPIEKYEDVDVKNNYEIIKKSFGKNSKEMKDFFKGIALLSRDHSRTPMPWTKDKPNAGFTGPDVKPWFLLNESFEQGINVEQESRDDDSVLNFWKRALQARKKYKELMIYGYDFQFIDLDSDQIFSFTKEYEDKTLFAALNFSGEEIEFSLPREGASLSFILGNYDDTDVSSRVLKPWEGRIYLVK

## C[C@H]1O[C@H](O[C@H]2[C@H](O)[C@@H](O)[C@@H](O[C@H]3[C@H](O)[C@@H](O)C(O)O[C@@H]3CO)O[C@@H]2CO)[C@H](O)[C@@H](O)[C@@H]1N[C@H]1C=C(CO)[C@@H](O)[C@H](O)[C@H]1O (some centres unmarked) [Acarbose]
[1]
  IC50 Rat α-glucosidase: 449.3 µg/mL (≈ 696 µM)
  % inhibition of rat α-glucosidase: 58.7%
[2]; [11]
  inhibition at 156 µg/mL: 73.9%
Yeast α-glucosidase; at 40 mg/ml
  % inhibition of yeast α-glucosidase: 73.9%

## O=c1c2cc(O)c(O)cc2oc2cc(O)c([C@@H]3O[C@H](CO)[C@@H](O)[C@H](O)[C@H]3O)c(O)c12 [Mangiferin, 1,3,6,7-Tetrahydroxyxanthone C2-ß-D-glucoside]
[3]
  effect on % survival of tested cancer cells: did not significantly affect % survival
[3]; listed as mangiferin
  effect on % survival of tested cancer cells: did not show significantly toxicity
[4]
  IC50: > 200 µg/mL
α-glucosidase
  IC50 α-glucosidase: 41.88 µg/mL (≈ 99.2 µM)
[5]; Homo sapiens, CCD-986Sk, 48 h, read-out: IC50 CCD
  IC50: > 200 µg/mL
[5]; MTT, listed as mangiferin
  effect on % survival of skin fibroblast normal cell line: tended to increase the survival; also recorded: increased % survival of skin fibroblast
[1]
  IC50 Rat α-glucosidase: 433.3 µg/mL (≈ 1030 µM)
  % inhibition of rat α-glucosidase: 92.6%
[1]; listed as mangiferin
  IC50 Rat α-glucosidase: 430 µg/mL (≈ 1020 µM)
[2]
  IC50: 2480 µM
[2]; [11]
  inhibition at 5000 µg/mL: 95.6%
[6]
  IC50: > 200 µg/mL
α-amylase
  IC50 α-amylase: 74.35 µg/mL (≈ 176 µM)
[7]
  IC50: > 200 µg/mL
[8]
  IC50: > 200 µg/mL
[9]
  IC50: > 200 µg/mL
Yeast α-glucosidase; read-out: % inhibition of yeast α-glucosidase
  inhibition at 2500 µg/mL: 93.3%
[10]; Homo sapiens, WI-38 VA13, 48 h, read-out: IC50 Wi-38
  IC50: > 200 µg/mL
[10]; at high dose, MTT
  effect on survival of lung fibroblast normal cell line: tended to increase the survival
